Screening results from PubChem BioAssay.
Shown are actives, neighbours in structure and some others; about 1.5% of the full set was active somewhere.
APJ ag: activates the human apelin receptor APJ. hit rate 0.11% among 330,000. P35414. CHO-K1 APJ PathHunter beta-arrestin, luminescence; 0% DMSO wells, 100% apelin. AID 2520. activation, % at 20 µM;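 active means activation more than six SD over the plate average, tested at 20 µM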;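 further: 0% = DMSO alone and 100% = apelin-13 at 10 nM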
Target sequence (P35414 whole entry, looked up): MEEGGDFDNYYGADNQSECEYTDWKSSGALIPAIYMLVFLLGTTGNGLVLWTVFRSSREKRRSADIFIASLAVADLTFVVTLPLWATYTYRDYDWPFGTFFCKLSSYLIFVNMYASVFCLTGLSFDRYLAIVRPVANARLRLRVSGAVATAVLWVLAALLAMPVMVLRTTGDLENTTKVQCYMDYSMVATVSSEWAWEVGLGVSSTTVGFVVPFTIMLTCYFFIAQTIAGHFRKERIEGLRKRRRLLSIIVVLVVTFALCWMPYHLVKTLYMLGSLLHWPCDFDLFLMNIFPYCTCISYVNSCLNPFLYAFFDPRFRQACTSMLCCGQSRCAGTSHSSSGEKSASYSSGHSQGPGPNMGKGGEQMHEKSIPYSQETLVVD
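Test system: CHO-K1 APJ beta-arrestin complementation cell line | Compound: Single test compound dose, 20 µM final, 1% DMSO | Incubation: Compound 90 min 25 °C, reagent 1 h | Measured by: beta-gal luminescence | Read-out basis: APJ–arrestin association signal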
m5-HT2A agonist: activates the mouse 5-HT2A serotonin receptor; AID 624169; CHO-K1 mHTR2A beta-arrestin complementation, luminescence; percent of 30 µM serotonin response; activation, % at 7.6 µM; P35363; hit rate 0.66% among 360,000;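 active means activation above a run cutoff, the mean activation of all tested compounds plus 3 SD, cut at about 14% in these data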;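 further: 0% = plate median of compound wells and 100% = 30 µM serotonin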
CCR6 antag: antagonists of human CCR6 receptor | inhibition, % at 20 µM | hit rate 0.49% among 340,000 | AID 493098 | CHO-K1 CCR6 PathHunter beta-arrestin, luminescence, CCL20-stimulated;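 active means compounds whose inhibition of the agonist-driven luminescence signal at 20 µM reaches about 50%, limit read from the data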;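 further: cells stimulated with CCL20 at 14 nM final; plate controls were DMSO with CCL20 for no effect and DMSO without agonist for full effect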
APJ antagonist: APJ receptor antagonism; CHO-K1 APJ beta-arrestin complementation, luminescence; inhibition, % at 20 µM; hit rate 0.32% among 330,000; AID 2521;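 active means inhibition above about 40% at 20 µM, limit read from the data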;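 further: cells challenged with 10 nM apelin-13 agonist together with compound; plate controls were apelin-13 plus DMSO wells for no effect and DMSO wells lacking apelin-13 for full effect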
CXCR6 inh: inhibitors of human CXCR6 receptor; O00574; CHO-K1 PathHunter CXCR6 beta-arrestin, luminescence; inhibition, % at 20 µM; hit rate 0.36% among 360,000; AID 602244; in the data active means inhibition above about 34%, passing the limit was not always enough;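 further: antagonist mode with CXCL16 agonist at 10 nM final; 0% = 10 nM CXCL16 with DMSO and 100% = unstimulated wells without agonist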
NTR1 agonist: agonists of human neurotensin receptor NTR1; P30989; NTR1-U2OS beta-arrestin-GFP spot imaging, agonist mode; activation, % at 20 µM; hit rate 0.17% among 330,000;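 active means activation at or above 40% of the spot to cytoplasm intensity ratio, with at least 20 cells analyzed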;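 further: 0% = DMSO without peptide and 100% = 100 nM NTR1 peptide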
CXCR6 antag conf: CXCR6 antagonism confirmation, single concentration | shares compounds with CXCR6 inh | CHO-K1 CXCR6 PathHunter beta-arrestin, luminescence | inhibition, % at 20 µM | hit rate 65% among 700 | AID 602409;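 active means mean inhibition over four retests above 40%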;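 further: receptor stimulated with 10 nM CXCL16 agonist; beta-galactosidase fragment complementation upon beta-arrestin recruitment to receptor; plate controls were CXCL16 plus DMSO for no effect and DMSO without CXCL16 for full effect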
An asterisk follows results filed as active; . = no result given.

SMILES | APJ ag | m5-HT2A agonist | CCR6 antag | APJ antagonist | CXCR6 inh | NTR1 agonist | CXCR6 antag conf
O=C(CN(Cc1ccccc1F)C(=O)c1csnn1)NCc1ccc2c(c1)OCO2 | -4 | 4 | 18 | 5 | 0 | 0 | .
C/C(=N\NC(=S)NCCc1ccccc1)c1ccc(Cl)cc1Cl | -8 | -25 | . | 33 | 54* | 5 | 54*
Nc1cccc2c1C(=O)N(C(=O)/C=C/c1cccc(F)c1)C2=O | 1 | 7 | 53* | 20 | 50* | 11 | 45*
C=CCNC(=O)c1snnc1-c1ccccc1 | 1 | -2 | 5 | -1 | 6 | 1 | .
O=C(NCCCN1CCOCC1)c1cc2c(s1)CSC2 | -3 | -2 | -7 | 13 | 44* | 0 | -9
COC(=O)c1cc([N+](=O)[O-])c(-n2cncn2)c([N+](=O)[O-])c1 | . | 3 | 97* | . | 79* | . | 96*
CCOC(=O)c1cc([N+](=O)[O-])cc([N+](=O)[O-])c1Sc1ncnc2nc[nH]c12 | . | -2 | . | . | 45* | . | 33
CC(=O)Nc1ccc(Sc2ccc([N+](=O)[O-])o2)cc1 | . | -4 | 57* | . | 52* | . | 60*
O=C(NCc1ccccn1)C1Nc2ccc(C(F)(F)F)cc2C2C=CCC12 (centres undefined) | -2 | -1 | 6 | -35 | -8 | -2 | .
CCOC(=O)c1ccc(NC(=S)NC(=O)c2cncc(Br)c2)cc1 | -7 | 6 | 60* | 38 | 42* | 2 | 21
CCCCC(NC(=O)c1ccc(C#N)cc1)C(=O)NCCC (centres undefined) | -3 | 4 | 3 | 2 | 1 | 0 | .
Cn1nc([N+](=O)[O-])nc1Sc1cccc2cccnc12 | -2 | 1 | 38 | -4 | 44* | 6 | 41*
Cc1[nH]n2c(=O)cc(-c3ccc([N+](=O)[O-])cc3)nc2c1-c1ccccc1 | -3 | -12 | . | 17 | 59* | 5 | 52*
CCOC(=O)N1CCN(S(=O)(=O)c2cccc3ccc(C)nc23)CC1 | 1 | -4 | -3 | 0 | 84* | -1 | 15
O=C(Cn1nc(-c2ccc3c(c2)OCCO3)ccc1=O)Nc1cccc(NC(=O)c2ccccn2)c1 | -3 | . | . | -6 | . | 3 | .
Cc1ccc(NC(=S)NNC(=S)NNc2ccccc2)cc1C | . | -1 | . | . | 40* | . | 37
O=C1CC2(CCN(C(=O)c3ccc(Br)cc3)CC2)Oc2ccccc21 | -2 | -1 | 9 | 3 | -6 | 1 | .
CCOc1cc2[nH]c(=S)n(CCCN(CC)CC)c(=O)c2cc1OCC | 3 | -1 | 11 | 3 | 2 | -1 | .
CC1CCC(NC(=O)CCNS(=O)(=O)c2ccc3c(c2)CCC(=O)N3)CC1 (centres undefined) | 1 | 5 | -7 | -2 | -2 | 1 | .
O=C(CN(c1ccc(F)cc1)S(=O)(=O)c1ccccc1)N1CCOCC1 | 0 | 4 | -13 | -3 | 0 | -1 | .
O=c1c2c([N+](=O)[O-])cc([N+](=O)[O-])cc2sn1Cc1ccccc1 | 2 | 6 | 97* | 9 | 45* | 4 | 16
CC(Sc1ccc(Cl)cc1)C(=O)Nc1ccc2c(c1)OCO2 (centres undefined) | -4 | -4 | 1 | 14 | -13 | 1 | .
O=C1C=CC2(C=C1)O[C@H](Cc1ccccc1)[C@@H](Cc1ccccc1)O2 | . | -1 | 94* | . | 76* | . | 71*
Cc1ccc(OC2CCN(C(=O)[C@H]3O[C@@H](n4ccc(=O)[nH]c4=O)[C@H](O)[C@@H]3O)CC2)cc1 | . | -3 | . | . | -11 | . | .
CCOc1ccc(-c2nnc3ccc(SCC(=O)Nc4nc5ccccc5s4)nn23)cc1 | -2 | 2 | 13 | 17 | 0 | 1 | .
Cc1cc(F)ccc1S(=O)(=O)Nc1ccccc1C(=O)Nc1ncn[nH]1 | -5 | -1 | -10 | 15 | 2 | 4 | .
Cn1c(CNC(=O)c2ccccc2F)nnc1SCC(=O)c1ccccc1 | -2 | 3 | 7 | 11 | 2 | 2 | .
COc1ccc2nc(NC(=O)c3cc(C)oc3C)sc2c1 | -2 | 1 | 11 | 1 | -3 | 3 | .
COc1cccc(CNC(=O)c2ccc(CS(=O)Cc3ccc(C)cc3)o2)c1 (centres undefined) | 1 | 8 | -2 | 13 | -3 | 1 | .
CNc1cnn(-c2ccc(C)cc2)c(=O)c1Cl | 0 | -3 | 1 | -7 | 56* | 1 | 2
